pKi: −log10 of the molar value.
Key:
Intestine [1] = test: Drug uptake in ICR mouse intestine assessed per organ at 370 kBq/100 ul, iv at 30 mins by gamma-counting analysis; type: ADME, organism-based; details: in vivo, 0.5 h
Outline: (§1)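 Male ICR mice (5 weeks, about 20 g) got 18F tracer in saline (370 KBq per 100 μL) via tail vein; n = 5 per time point, killed at 2, 10, 30, 60 min. Organs removed and γ-counted against diluted injectate; expressed as % injected dose per organ.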

Intestine [2] = test: Drug uptake in ICR mouse intestine assessed per organ at 370 kBq/100 ul, iv at 10 mins by gamma-counting analysis; type: ADME, organism-based; details: in vivo; outline: as §1
Intestine [3] = test: Drug uptake in ICR mouse intestine assessed per organ at 370 kBq/100 ul, iv at 2 mins by gamma-counting analysis; type: ADME, organism-based; details: in vivo; outline: as §1
Stomach [4] = test: Drug uptake in ICR mouse stomach assessed per organ at 370 kBq/100 ul, iv at 60 mins by gamma-counting analysis; type: ADME, organism-based; details: in vivo, 1 h
Outline: (§2)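 Normal male ICR mice (5 weeks, about 20 g) received the ¹⁸F tracer in saline (370 KBq per 100 μL) by tail-vein injection. Groups of n = 5 were killed at 2, 10, 30 and 60 min. Organs were removed, weighed and γ-counted against diluted aliquots of the injectate, giving % dose per gram. Stomach and intestine were expressed per organ. The brain ratio is 2 min/60 min uptake. Values are mean ± SD.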

Stomach [5] = test: Drug uptake in ICR mouse stomach assessed per organ at 370 kBq/100 ul, iv at 30 mins by gamma-counting analysis; type: ADME, organism-based; details: in vivo, 0.5 h; outline: as §1
Stomach [6] = test: Drug uptake in ICR mouse stomach assessed per organ at 370 kBq/100 ul, iv at 10 mins by gamma-counting analysis; type: ADME, organism-based; details: in vivo; outline: as §1
Stomach [7] = test: Drug uptake in ICR mouse stomach assessed per organ at 370 kBq/100 ul, iv at 2 mins by gamma-counting analysis; type: ADME, organism-based; details: in vivo; outline: as §1
Kidney [8] = test: Drug uptake in ICR mouse kidney at 370 kBq/100 ul, iv at 60 mins by gamma-counting analysis; type: ADME, organism-based; details: in vivo, 1 h
Outline: (§3)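 Male ICR mice (5 weeks, about 20 g) got 18F tracer in saline (370 KBq per 100 μL) via tail vein; n = 5 per time point, killed at 2, 10, 30, 60 min. Organs weighed and γ-counted; percent dose per gram wet tissue from comparison with diluted injectate aliquots.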

Kidney [9] = test: Drug uptake in ICR mouse kidney at 370 kBq/100 ul, iv at 30 mins by gamma-counting analysis; type: ADME, organism-based; details: in vivo, 0.5 h; outline: as §3
Kidney [10] = test: Drug uptake in ICR mouse kidney at 370 kBq/100 ul, iv at 10 mins by gamma-counting analysis; type: ADME, organism-based; details: in vivo; outline: as §3
Lung [11] = test: Drug uptake in ICR mouse lung at 370 kBq/100 ul, iv at 60 mins by gamma-counting analysis; type: ADME, organism-based; details: in vivo, 1 h; outline: as §3
Kidney [12] = test: Drug uptake in ICR mouse kidney at 370 kBq/100 ul, iv at 2 mins by gamma-counting analysis; type: ADME, organism-based; details: in vivo; outline: as §3
Lung [13] = test: Drug uptake in ICR mouse lung at 370 kBq/100 ul, iv at 30 mins by gamma-counting analysis; type: ADME, organism-based; details: in vivo, 0.5 h; outline: as §3
Lung [14] = test: Drug uptake in ICR mouse lung at 370 kBq/100 ul, iv at 10 mins by gamma-counting analysis; type: ADME, organism-based; details: in vivo; outline: as §3
Lung [15] = test: Drug uptake in ICR mouse lung at 370 kBq/100 ul, iv at 2 mins by gamma-counting analysis; type: ADME, organism-based; details: in vivo; outline: as §3
Spleen [16] = test: Drug uptake in ICR mouse spleen at 370 kBq/100 ul, iv at 60 mins by gamma-counting analysis; type: ADME, organism-based; details: in vivo, 1 h; outline: as §3
Spleen [17] = test: Drug uptake in ICR mouse spleen at 370 kBq/100 ul, iv at 10 mins by gamma-counting analysis; type: ADME, organism-based; details: in vivo; outline: as §3
Spleen [18] = test: Drug uptake in ICR mouse spleen at 370 kBq/100 ul, iv at 30 mins by gamma-counting analysis; type: ADME, organism-based; details: in vivo, 0.5 h; outline: as §3
Spleen [19] = test: Drug uptake in ICR mouse spleen at 370 kBq/100 ul, iv at 2 mins by gamma-counting analysis; type: ADME, organism-based; details: in vivo; outline: as §3
Liver [20] = test: Drug uptake in ICR mouse liver at 370 kBq/100 ul, iv at 60 mins by gamma-counting analysis; type: ADME, organism-based; details: in vivo, 1 h; outline: as §3
Liver [21] = test: Drug uptake in ICR mouse liver at 370 kBq/100 ul, iv at 30 mins by gamma-counting analysis; type: ADME, organism-based; details: in vivo, 0.5 h; outline: as §3
Liver [22] = test: Drug uptake in ICR mouse liver at 370 kBq/100 ul, iv at 2 mins by gamma-counting analysis; type: ADME, organism-based; details: in vivo; outline: as §3
Liver [23] = test: Drug uptake in ICR mouse liver at 370 kBq/100 ul, iv at 10 mins by gamma-counting analysis; type: ADME, organism-based; details: in vivo; outline: as §3
Heart [24] = test: Drug uptake in ICR mouse heart at 370 kBq/100 ul, iv at 60 mins by gamma-counting analysis; type: ADME, organism-based; details: in vivo, 1 h; outline: as §3
Heart [25] = test: Drug uptake in ICR mouse heart at 370 kBq/100 ul, iv at 30 mins by gamma-counting analysis; type: ADME, organism-based; details: in vivo, 0.5 h; outline: as §3
Heart [26] = test: Drug uptake in ICR mouse heart at 370 kBq/100 ul, iv at 10 mins by gamma-counting analysis; type: ADME, organism-based; details: in vivo; outline: as §3
Brain [27] = test: Drug uptake in ICR mouse brain at 370 kBq/100 ul, iv at 60 mins by gamma-counting analysis; type: ADME, organism-based; details: in vivo, 1 h; outline: as §3
Heart [28] = test: Drug uptake in ICR mouse heart at 370 kBq/100 ul, iv at 2 mins by gamma-counting analysis; type: ADME, organism-based; details: in vivo; outline: as §3
Brain [29] = test: Drug uptake in ICR mouse brain at 370 kBq/100 ul, iv at 30 mins by gamma-counting analysis; type: ADME, organism-based; details: in vivo, 0.5 h; outline: as §3
Brain [30] = test: Drug uptake in ICR mouse brain at 370 kBq/100 ul, iv at 10 mins by gamma-counting analysis; type: ADME, organism-based; details: in vivo; outline: as §3
Brain [31] = test: Drug uptake in ICR mouse brain at 370 kBq/100 ul, iv at 2 mins by gamma-counting analysis; type: ADME, organism-based; details: in vivo; outline: as §3
Blood [32] = test: Drug uptake in ICR mouse blood at 370 kBq/100 ul, iv at 30 mins by gamma-counting analysis; type: ADME, organism-based; details: in vivo, 0.5 h; outline: as §3
Blood [33] = test: Drug uptake in ICR mouse blood at 370 kBq/100 ul, iv at 60 mins by gamma-counting analysis; type: ADME, organism-based; details: in vivo, 1 h; outline: as §3
Blood [34] = test: Drug uptake in ICR mouse blood at 370 kBq/100 ul, iv at 10 mins by gamma-counting analysis; type: ADME, organism-based; details: in vivo; outline: as §3
Blood [35] = test: Drug uptake in ICR mouse blood at 370 kBq/100 ul, iv at 2 mins by gamma-counting analysis; type: ADME, organism-based; details: in vivo; outline: as §3
Brain [36] = test: Drug uptake in healthy human brain at 370 KBq/100 ul after 1 hr by autoradiographic analysis; type: ADME, tissue-based; details: in vitro
[37] = Displacement of [125I]-IMPY from amyloid beta (1 to 42) fibrils after 2 hrs by gamma-counting analysis
Outline: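 Competition binding with aggregated Aβ1-42 fibrils and [125I]IMPY (60000−100000 cpm/100 μL) in 0.05% BSA (1 mL total); inhibitors 10⁻⁴−10^−8.5 M in ethanol. Incubated 37 °C for 2 h, then GF/B vacuum filtration with PBS (0.02 M, pH 7.4) washes and γ counting. Three repeats; IC50 converted to Ki by Cheng−Prusoff.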

Brain [38] = test: Drug uptake in wild type C57BL6 mouse brain at 370 KBq/100 ul after 1 hr by autoradiographic analysis; type: ADME, tissue-based; details: in vitro
Outline: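 Paraffin brain sections from 12-month-old male control C57BL6 mice were deparaffinized through xylene and graded ethanol, then held in PBS (0.2 M, pH 7.4) for 30 min. They were incubated with the ¹⁸F tracer (370 KBq per 100 μL) for 1 h at room temperature. Sections were washed in 40% EtOH, rinsed with water for 1 min, dried, and exposed to a phosphor plate for 2 h. The same sections were then stained with thioflavin S.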

[39] = n-Octanol-PBS buffer partition coefficient, log D of the compound at 1.5 MBq after 3 mins at pH 7.4; type: physicochemical
Outline: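 The tracer was partitioned between n-octanol and PBS by vortexing for 3 min at room temperature, then centrifuged for 5 min at 3000 rpm. Samples of the octanol (50 μL) and aqueous (500 μL) layers were counted. log D is the log of the octanol/PBS counts-per-gram ratio. The octanol layer was repartitioned until values were consistent. Measured in triplicate and repeated three times.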

Brain [40] = test: Ratio of drug uptake in brain at 2 mins to drug uptake in brain at 60 mins in ICR mouse at 370 KBq/100 ul, iv; type: ADME, organism-based; details: in vivo; outline: as §2
Bone [41] = test: Drug uptake in ICR mouse bone at 370 kBq/100 ul, iv at 60 mins by gamma-counting analysis; type: ADME, organism-based, Bone element; details: in vivo, 1 h; outline: as §3
Bone [42] = test: Drug uptake in ICR mouse bone at 370 kBq/100 ul, iv at 30 mins by gamma-counting analysis; type: ADME, organism-based, Bone element; details: in vivo, 0.5 h; outline: as §3
Bone [43] = test: Drug uptake in ICR mouse bone at 370 kBq/100 ul, iv at 2 mins by gamma-counting analysis; type: ADME, organism-based, Bone element; details: in vivo; outline: as §3
Bone [44] = test: Drug uptake in ICR mouse bone at 370 kBq/100 ul, iv at 10 mins by gamma-counting analysis; type: ADME, organism-based, Bone element; details: in vivo; outline: as §3
Intestine [45] = test: Drug uptake in ICR mouse intestine assessed per organ at 370 kBq/100 ul, iv at 60 mins by gamma-counting analysis; type: ADME, organism-based; details: in vivo, 1 h; outline: as §1

Drug uptake (Intestine [1]): 25.23 %ID
Drug uptake (Intestine [2]): 11.15 %ID
Drug uptake (Intestine [3]): 12.06 %ID
Drug uptake (Stomach [4]): 3.67 %ID
Drug uptake (Stomach [5]): 4.63 %ID
Drug uptake (Stomach [6]): 5.61 %ID
Drug uptake (Stomach [7]): 3.61 %ID
Drug uptake (Kidney [8]): 3.45 % ID/g
Drug uptake (Kidney [9]): 3.62 % ID/g
Drug uptake (Kidney [10]): 4.42 % ID/g
Drug uptake (Lung [11]): 2.72 % ID/g
Drug uptake (Kidney [12]): 9.57 % ID/g
Drug uptake (Lung [13]): 3.57 % ID/g
Drug uptake (Lung [14]): 3.02 % ID/g
Drug uptake (Lung [15]): 5.85 % ID/g
Drug uptake (Spleen [16]): 2.86 % ID/g
Drug uptake (Spleen [17]): 3.29 % ID/g
Drug uptake (Spleen [18]): 2.87 % ID/g
Drug uptake (Spleen [19]): 4.52 % ID/g
Drug uptake (Liver [20]): 3.06 % ID/g
Drug uptake (Liver [21]): 4.28 % ID/g
Drug uptake (Liver [22]): 10.4 % ID/g
Drug uptake (Liver [23]): 5.94 % ID/g
Drug uptake (Heart [24]): 3.7 % ID/g
Drug uptake (Heart [25]): 3.33 % ID/g
Drug uptake (Heart [26]): 3.11 % ID/g
Drug uptake (Brain [27]): 2.83 % ID/g
Drug uptake (Heart [28]): 5.59 % ID/g
Drug uptake (Brain [29]): 3.38 % ID/g
Drug uptake (Brain [30]): 4.54 % ID/g
Drug uptake (Brain [31]): 7.87 % ID/g
Drug uptake (Blood [32]): 4.45 % ID/g
Drug uptake (Blood [33]): 4.45 % ID/g
Drug uptake (Blood [34]): 3.94 % ID/g
Drug uptake (Blood [35]): 4.31 % ID/g
Drug uptake (Brain [36]): Not Active
pKi [37]: 8.00
Drug uptake (Brain [38]): Not Active
logD at 0.05 h [39]: 3.59
Ratio (Brain [40]): 2.78
Drug uptake (Bone [41]): 6.7 % ID/g
Drug uptake (Bone [42]): 3.77 % ID/g
Drug uptake (Bone [43]): 2.04 % ID/g
Drug uptake (Bone [44]): 2.43 % ID/g
Drug uptake (Intestine [45]): 19 %ID
SMILES: CNc1ccc(-c2nc3ccc(OCC[18F])cc3s2)cn1
